Our source for the IC50 values is ChEMBL document CHEMBL1158767, “Cytotoxic steroidal saponins from the rhizomes of Asparagus oligoclonos” (J Nat Prod, 2005).

Values after ≈ are worked out from the molar mass of the structure shown.

Format in all cases: functional, cell-based
The test system of one assay is SK-MEL-2. In words: Cytotoxicity against human SK-MEL-2 cells by SRB assay. The method in brief: (§1)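 Standard sulforhodamine B assay on a panel of human tumour lines: A549 lung carcinoma, SK-OV-3 ovarian adenocarcinoma (from malignant ascites), SK-MEL-2 malignant melanoma (skin metastasis, thigh), XF-498 central nervous system tumour, and HCT 15 colon adenocarcinoma. Testing was done by an external pharmacology group.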
(In general: Sulforhodamine B stains cellular protein and so reports cell mass.)

For a further assay, the system named is XF498. In words: Cytotoxicity against human XF498 cells by SRB assay. The method in brief:
as §1

The subject of the next assay is HCT-15. The experiment in a line: Cytotoxicity against human HCT15 cells by SRB assay. In short, it runs like this: as §1
In the next assay the test system is SK-OV-3. The experiment in a line: Cytotoxicity against human SKOV3 cells by SRB assay. In short, it runs like this:
as §1

A further assay deals with A549. In words: Cytotoxicity against human A549 cells by SRB assay.

Broadly, the IC50 is the concentration that inhibits the measured activity by half.

Turning to `COc1cccc2c1C(=O)c1c(O)c3c(c(O)c1C2=O)C[C@@](O)(C(=O)CO)C[C@@H]3O[C@H]1C[C@H](N)[C@H](O)[C@H](C)O1` [DOXORUBICIN], the IC50 in the assay on SK-MEL-2 amounted to 0.03 µg/mL (≈ 0.0552 µM); with XF498, 0.12 µg/mL (≈ 0.221 µM); in the assay on HCT-15, 0.08 µg/mL (≈ 0.147 µM); in the assay with SK-OV-3, 0.18 µg/mL (≈ 0.331 µM).

Consider `C[C@H]1CC[C@@]2(OC1)O[C@H]1C[C@H]3[C@@H]4CC[C@@H]5C[C@@H](O[C@@H]6O[C@H](CO)[C@@H](O)[C@H](O)[C@H]6O[C@@H]6O[C@@H](CO)[C@H](O)[C@H](O)[C@H]6O)CC[C@]5(C)[C@H]4CC[C@]3(C)[C@H]1[C@@H]2C` (relative stereo) [ASPARANIN A], for which the IC50 with A549 was 2.05 µg/mL (≈ 2.77 µM); with SK-MEL-2 it was 2.41 µg/mL (≈ 3.25 µM); in the assay on XF498 it was 2.56 µg/mL (≈ 3.46 µM); in the assay on HCT-15, 2.47 µg/mL (≈ 3.33 µM); in the assay on SK-OV-3 it was 2.43 µg/mL (≈ 3.28 µM).

Take `C[C@H]1CC[C@@]2(OC1)O[C@H]1C[C@H]3[C@@H]4CC[C@@H]5C[C@@H](O[C@@H]6O[C@H](CO)[C@@H](O)[C@H](O)[C@H]6O[C@@H]6O[C@@H](CO)[C@H](O)[C@H](O)[C@H]6O)CC[C@]5(C)[C@H]4CC[C@]3(C)[C@@]1(O)[C@@H]2C` (relative stereo) [ASPAOLIGONIN A]: the IC50 was 2.25 µg/mL (≈ 2.97 µM) with A549; 2.53 µg/mL (≈ 3.34 µM) in the assay on SK-MEL-2; 2.84 µg/mL (≈ 3.75 µM) in the assay on XF498; 2.59 µg/mL (≈ 3.42 µM) with HCT-15; 2.66 µg/mL (≈ 3.51 µM) in the assay on SK-OV-3.

Regarding `C[C@H]1CC[C@@]2(OC1)O[C@H]1C[C@H]3[C@@H]4CC[C@@H]5C[C@@H](O[C@@H]6O[C@H](CO)[C@@H](O[C@@H]7O[C@@H](C)[C@H](O)[C@@H](O)[C@H]7O)[C@H](O)[C@H]6O[C@@H]6OC[C@@H](O)[C@H](O)[C@H]6O)CC[C@]5(C)[C@H]4CC[C@]3(C)[C@@]1(O)[C@@H]2C` (relative stereo) [ASPAOLIGONIN B], the IC50 was 2.55 µg/mL (≈ 2.92 µM) in the assay on A549; 2.59 µg/mL (≈ 2.97 µM) in the assay with SK-MEL-2; 2.51 µg/mL (≈ 2.88 µM) in the assay with XF498; 2.57 µg/mL (≈ 2.94 µM) in the assay on HCT-15; 2.73 µg/mL (≈ 3.13 µM) in the assay with SK-OV-3.
